Assay [1] relates to CHO. The experiment in a line: Compound was evaluated for maximum binding of [3H]BBL454 to two sites in CHO cells with high affinity. In kind it is functional, Cricetulus griseus.
The subject of assay [2] is CHO. The experiment in a line: Compound was evaluated for binding of [3H]BBL454 to two sites in CHO cells with low affinity. In kind it is functional, Cricetulus griseus.
The subject of assay [3] is CHO. The experiment in a line: Agonistic activity on arachidonic acid liberation by intact transfected CHO cells. In kind it is functional, cell-based. The conditions noted are these: Cricetulus griseus. The gist of the method:
(§1)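 Functional agonism on intact CHO cells transfected with CCK2 receptors. Two read-outs were measured, inositol phosphate production and arachidonic acid liberation, each expressed as EC50.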

The test system of assay [4] is CHO. Kind of assay: Agonistic activity on inositol phosphate production by intact transfected CHO cells. In kind it is functional, cell-based. The settings on record: Cricetulus griseus. The gist of the method: as §1
Assay [5] relates to CHO. The experiment in a line: Compound was evaluated for binding of [3H]BBL454 to two sites in CHO cells with high affinity. In kind it is functional, Cricetulus griseus.
In assay [6] the target is Gastrin/cholecystokinin type B receptor (Rattus norvegicus) (UniProt P30553). The experiment in a line: Ability to displace 1 nM [3H]pCCK-8 from rat Cholecystokinin type B receptor stably expressing in CHO cells.
The target in assay [7] is Cholecystokinin receptor type A (Cavia porcellus). The experiment in a line: Ability to displace 1 nM [3H]pCCK-8 from Cholecystokinin type A receptor in guinea pig pancreatic membranes.

Non-standard residues stand in square brackets, D forms with d. Residues, ends and D or L forms follow the SMILES beside them. *: point of attachment. NMeNle = CCCC[C@H](NC)C(=O)O; X1 = CCCCCNC(=O)CC(=O)*; Boc = CC(C)(C)OC(=O)*

The values that follow come from ChEMBL document CHEMBL1146828, “Synthesis and biological characterisation of [3H]BBL454, a new CCK2 selective radiolabelled agonist displaying original pharmacological properties” (Bioorg Med Chem Lett, 2004).

A word on the EC50: it is the concentration at which the effect is half-maximal. For orientation: Ki means the dissociation constant of the complex between target and ligand, obtained from inhibition or displacement. Lower therefore signals a stronger hold on the target.

Sequence of Gastrin/cholecystokinin type B receptor (Rattus norvegicus) (P30553 whole entry, looked up): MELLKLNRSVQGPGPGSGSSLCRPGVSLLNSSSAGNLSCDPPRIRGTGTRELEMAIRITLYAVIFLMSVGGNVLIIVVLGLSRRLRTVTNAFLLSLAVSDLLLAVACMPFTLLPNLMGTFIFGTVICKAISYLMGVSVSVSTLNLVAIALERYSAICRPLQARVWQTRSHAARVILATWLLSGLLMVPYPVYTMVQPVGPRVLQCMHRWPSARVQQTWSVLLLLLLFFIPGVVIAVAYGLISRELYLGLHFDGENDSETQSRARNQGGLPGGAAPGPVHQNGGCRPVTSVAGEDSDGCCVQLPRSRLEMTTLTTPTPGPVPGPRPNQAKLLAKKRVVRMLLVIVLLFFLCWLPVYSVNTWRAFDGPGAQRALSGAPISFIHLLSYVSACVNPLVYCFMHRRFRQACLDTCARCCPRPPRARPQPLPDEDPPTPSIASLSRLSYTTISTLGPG

`CCCCCNC(=O)CC(=O)N[C@@H](Cc1c[nH]c2ccccc12)C(=O)N(C)[C@@H](CCCC)C(=O)N[C@@H](CC(=O)O)C(=O)N[C@@H](Cc1ccccc1)C(N)=O` (X1-W[NMeNle]DF-NH2) displayed a Bmax1 in assay [1] of 120 fmol/mg. Besides, the KD2 in assay [2] amounted to 194 nM. Moreover, the results for the EC50 in assay [3] and in assay [4] were 6.9 nM and 2 nM, respectively. The compound also returned a KD1 in assay [5] of 0.71 nM. The values for the Ki in assay [6] and in assay [7] were 2.66 nM and 3.64 µM, respectively.

For `CCCC[C@@H](C(=O)N[C@@H](CC(=O)O)C(=O)N[C@@H](Cc1ccccc1)C(N)=O)N(C)C(=O)[C@H](Cc1c[nH]c2ccccc12)NC(=O)OC(C)(C)C` (Boc-W[NMeNle]DF-NH2), the Ki in assay [6] was 2.6 nM; in assay [7], over 5 µM.
